Measured values reported in ChEMBL document CHEMBL3259728, “Design, synthesis and biological evaluation of some novel substituted quinazolines as antitumor agents” (2014).

Assays:
Format in all cases: functional
[1] = Growth inhibition of human SF539 cells assessed as cell growth at 10^-4 M after 48 hrs by SRB assay; details: SF-539, 48 h, read-out: Activity
SW-620 = experiment: Growth inhibition of human SW620 cells assessed as cell growth at 10^-4 M after 48 hrs by SRB assay; details: SW-620, 48 h, read-out: Activity
RPMI-8226 [2] = experiment: Growth inhibition of human RPMI8226 cells assessed as cell growth at 10^-4 M after 48 hrs by SRB assay; details: RPMI-8226, 48 h, read-out: Activity
[3] = Growth inhibition of human MOLT4 cells assessed as cell growth at 10^-4 M after 48 hrs by SRB assay; details: MOLT-4, 48 h, read-out: Activity
T47D [4] = experiment: Growth inhibition of human T47D cells assessed as cell growth at 10^-5 M after 48 hrs by SRB assay; details: read-out: Activity
[5] = Growth inhibition of human HCT15 cells assessed as cell growth at 10^-8 M after 48 hrs by SRB assay; details: HCT-15, 48 h, read-out: Activity
PC-3 [6] = experiment: Growth inhibition of human PC3 cells assessed as cell growth at 10^-5 M after 48 hrs by SRB assay; details: PC-3, 48 h, read-out: Activity
COLO 205 = experiment: Growth inhibition of human COLO205 cells assessed as cell growth at 10^-5 M after 48 hrs by SRB assay; details: COLO 205, 48 h, read-out: Activity
Method in brief: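 Five-dose NCI panel protocol. Each dose (10^-4 to 10^-8 M, 10-fold steps) was given as 48 h continuous exposure, and protein was measured by SRB staining. Percentage growth at each level is [(Ti−Tz)/(C−Tz)]×100, where Tz is time-zero absorbance and C is untreated control.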

RPMI-8226 [7] = experiment: Growth inhibition of human RPMI8226 cells assessed as cell growth at 10^-5 M after 48 hrs by SRB assay; details: RPMI-8226, 48 h, read-out: Activity
T47D [8] = experiment: Growth inhibition of human T47D cells assessed as cell growth at 10^-6 M after 48 hrs by SRB assay; details: read-out: Activity
SN12C = experiment: Growth inhibition of human SN12C cells assessed as cell growth at 10^-6 M after 48 hrs by SRB assay; details: read-out: Activity
SK-MEL-5 = experiment: Growth inhibition of human SK-MEL-5 cells assessed as cell growth at 10^-6 M after 48 hrs by SRB assay; details: SK-MEL-5, 48 h, read-out: Activity
SK-MEL-28 [9] = experiment: Growth inhibition of human SK-MEL-28 cells assessed as cell growth at 10^-6 M after 48 hrs by SRB assay; details: SK-MEL-28, 48 h, read-out: Activity
SNB-19 [10] = experiment: Growth inhibition of human SNB19 cells assessed as cell growth at 10^-6 M after 48 hrs by SRB assay; details: SNB-19, 48 h, read-out: Activity
MDA-MB-435 [11] = experiment: Growth inhibition of human MDA-MB-435 cells assessed as cell growth at 10^-4 M after 48 hrs by SRB assay; details: MDA-MB-435, 48 h, read-out: Activity
[12] = Growth inhibition of human EKVX cells assessed as cell growth at 10^-4 M after 48 hrs by SRB assay; details: read-out: Activity
[13] = Growth inhibition of human OVCAR3 cells assessed as cell growth at 10^-5 M after 48 hrs by SRB assay; details: OVCAR-3, 48 h, read-out: Activity
MDA-MB-435 [14] = experiment: Growth inhibition of human MDA-MB-435 cells assessed as cell growth at 10^-5 M after 48 hrs by SRB assay; details: MDA-MB-435, 48 h, read-out: Activity
[15] = Growth inhibition of human HCT15 cells assessed as cell growth at 10^-7 M after 48 hrs by SRB assay; details: HCT-15, 48 h, read-out: Activity
A498 = experiment: Cytotoxicity against human A498 cells after 48 hrs by SRB assay; details: A498, 48 h
Method in brief: (§1)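 NCI 60-cell-line panel of human tumour lines from nine cancer types. Continuous 48 h exposure at five 10-fold dilutions from 10^-4 to 10^-8 M, with 5-FU as positive control. SRB protein stain read spectrophotometrically at time zero, untreated control and each concentration. GI50, TGI and LC50 were derived from the [(Ti−Tz)/(C−Tz)]×100 growth relations, and out-of-range values are given as > or < the tested limits.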

[16] = Cytotoxicity against human OVCAR5 cells after 48 hrs by SRB assay; details: OVCAR-5, 48 h; method in brief: as §1
[17] = Cytotoxicity against human OVCAR4 cells after 48 hrs by SRB assay; details: OVCAR-4, 48 h; method in brief: as §1
SK-MEL-28 [18] = experiment: Cytotoxicity against human SK-MEL-28 cells after 48 hrs by SRB assay; details: SK-MEL-28, 48 h; method in brief: as §1
PC-3 [19] = experiment: Cytotoxicity against human PC3 cells after 48 hrs by SRB assay; details: PC-3, 48 h; method in brief: as §1
DU-145 = experiment: Cytotoxicity against human DU145 cells after 48 hrs by SRB assay; details: DU-145, 48 h; method in brief: as §1
SNB-19 [20] = experiment: Growth inhibition of human SNB19 cells assessed as cell growth at 10^-7 M after 48 hrs by SRB assay; details: SNB-19, 48 h, read-out: Activity
[21] = Growth inhibition of human HCC2998 cells assessed as cell growth at 10^-7 M after 48 hrs by SRB assay; details: HCC 2998, 48 h, read-out: Activity
K562 = experiment: Growth inhibition of human K562 cells assessed as cell growth at 10^-7 M after 48 hrs by SRB assay; details: K562, 48 h, read-out: Activity
T47D [22] = experiment: Growth inhibition of human T47D cells assessed as cell growth at 10^-4 M after 48 hrs by SRB assay; details: read-out: Activity
[23] = Growth inhibition of human OVCAR4 cells assessed as cell growth at 10^-4 M after 48 hrs by SRB assay; details: OVCAR-4, 48 h, read-out: Activity
[24] = read-out: LC50 (the source's name)
[25] = read-out: pLC50 (the source's name) (converted)

SMILES: Cc1ccc(-c2nc3ccc(Cl)cc3c(=O)n2/N=C/c2ccccc2)cc1
- growth at 100 µM [1]: 75%
- growth at 100 µM (SW-620): 52%
- growth at 100 µM (RPMI-8226 [2]): 60%
- growth at 100 µM [3]: 56%
- growth at 10 µM (T47D [4]): 14%
- growth at 0.01 µM [5]: 92%
- growth at 10 µM (PC-3 [6]): 66%
- growth at 10 µM (COLO 205): 47%
- growth at 10 µM (RPMI-8226 [7]): 72%
- growth at 1 µM (T47D [8]): 100%
- growth at 1 µM (SN12C): 91%
- growth at 1 µM (SK-MEL-5): 77%
- growth at 1 µM (SK-MEL-28 [9]): 93%
- growth at 1 µM (SNB-19 [10]): 88%
- growth at 100 µM (MDA-MB-435 [11]): 57%
- growth at 100 µM [12]: 11%
- growth at 10 µM [13]: 34%
- growth at 10 µM (MDA-MB-435 [14]): 59%
- growth at 0.1 µM [15]: 92%
- GI50 (A498; read-out: GI50): 5.91 µM
- CC50 (A498; [24]): > 100 µM
- TGI (A498; read-out: TGI): > 100 µM
- GI50 (A498; read-out: pGI50 (converted)): 5.89 µM
- CC50 (A498; [25]): > 100 µM
- TGI (A498; read-out: pTGI): > 100 µM
- GI50 ([16]; read-out: GI50): > 100 µM
- CC50 [16, 24]: > 100 µM
- TGI ([16]; read-out: TGI): > 100 µM
- GI50 ([16]; read-out: pGI50 (converted)): > 100 µM
- CC50 [16, 25]: > 100 µM
- TGI ([16]; read-out: pTGI): > 100 µM
- GI50 ([17]; read-out: GI50): 4.54 µM
- CC50 [17, 24]: > 100 µM
- TGI ([17]; read-out: TGI): > 100 µM
- GI50 ([17]; read-out: pGI50 (converted)): 4.57 µM
- CC50 [17, 25]: > 100 µM
- TGI ([17]; read-out: pTGI): > 100 µM
- GI50 (SK-MEL-28 [18]; read-out: GI50): 20.6 µM
- CC50 (SK-MEL-28 [18]; [24]): > 100 µM
- TGI (SK-MEL-28 [18]; read-out: TGI): > 100 µM
- GI50 (SK-MEL-28 [18]; read-out: pGI50 (converted)): 20.4 µM
- CC50 (SK-MEL-28 [18]; [25]): > 100 µM
- TGI (SK-MEL-28 [18]; read-out: pTGI): > 100 µM
- GI50 (PC-3 [19]; read-out: GI50): 83 µM
- CC50 (PC-3 [19]; [24]): > 100 µM
- TGI (PC-3 [19]; read-out: TGI): > 100 µM
- GI50 (PC-3 [19]; read-out: pGI50 (converted)): 83.2 µM
- CC50 (PC-3 [19]; [25]): > 100 µM
- TGI (PC-3 [19]; read-out: pTGI): > 100 µM
- GI50 (DU-145; read-out: GI50): 58.4 µM
- CC50 (DU-145; [24]): > 100 µM
- TGI (DU-145; read-out: TGI): > 100 µM
- GI50 (DU-145; read-out: pGI50 (converted)): 58.9 µM
- CC50 (DU-145; [25]): > 100 µM
- TGI (DU-145; read-out: pTGI): > 100 µM
- growth at 0.1 µM (SNB-19 [20]): 93%
- growth at 0.1 µM [21]: 102%
- growth at 0.1 µM (K562): 97%
- growth at 100 µM (T47D [22]): 14%
- growth at 100 µM [23]: 26%
